For data set [1], the system named is NAT1 mRNA. Nature of the data set: Increase in NAT1 mRNA expression in human HeLa cells at 0.5 uM after 24 hrs by qPCR method. Format: ADME, cell-based. Particulars: read-out: FC. The essentials: (§1)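 After 24 hr with 0.5 μM TSA or vehicle, HeLa NATb-derived NAT1 transcript quantified by qPCR. Cycling: 95°C 10 min, then 40 cycles (NATb) or 30 (β-actin) of 95°C 15 s, 50°C 20 s, 72°C. Single product checked by melt curve and gel. Normalised to β-actin; fold change by ΔΔCT. Mean ± SEM, n = 6; t-test.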
For orientation: Real-time PCR tracks product formation cycle by cycle.

Data set [2] has as its system HeLa. Nature of the data set: Induction of acetylated histone H4 recruitment to NATb promoter in human HeLa cells at 0.5 uM after 6 hrs by ChIP assay.
In data set [3] the test system is HeLa. Nature of the data set: Induction of Sp1 recruitment to NATb promoter in human HeLa cells nuclear extracts at 0.5 uM after 24 hrs by EMSA method. It is filed as cell-based. The essentials:
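Nuclear extracts from HeLa treated with 0.5 µM TSA or vehicle. 2 µg extract incubated with 1 × 10⁵ d.p.m. ³²P probe spanning the NATb Sp1 site, 30 min at room temperature, in binding buffer pH 7.9 with poly[d(I-C)]. Competition used 100-fold excess unlabelled wild-type or mutant probe; supershift used 2 µg Sp1 antibody. Run on 5% native PAGE at 4°C; phosphorimaging.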
(In general: A gel shift assay detects complexes by their altered migration in electrophoresis.)

Data set [4] concerns the target T1, NAT1 (arylamine N-acetyltransferase 1) (Homo sapiens, UniProt P18440).
T1 sequence (P18440 whole entry): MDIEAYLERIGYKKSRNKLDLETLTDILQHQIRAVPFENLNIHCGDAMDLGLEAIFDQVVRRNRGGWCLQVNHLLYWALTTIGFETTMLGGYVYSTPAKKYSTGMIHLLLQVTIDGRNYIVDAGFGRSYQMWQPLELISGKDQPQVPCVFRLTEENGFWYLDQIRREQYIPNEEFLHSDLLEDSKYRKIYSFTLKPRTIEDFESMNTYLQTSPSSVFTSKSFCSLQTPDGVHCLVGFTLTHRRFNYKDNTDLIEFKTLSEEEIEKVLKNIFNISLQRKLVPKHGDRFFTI
In words: Increase in NAT1 enzyme activity in human HeLa cells at 0.5 uM using p-aminobenzoic acid substrate after 24 hrs by HPLC method relative to untreated control. Format: ADME, cell-based. Particulars: probe p-aminobenzoic acid, read-out: FC. In outline: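 HeLa cultured in RPMI 1640 with 5% FBS and treated with 0.5 μM TSA or DMSO vehicle for 24 hr at 37°C. Cells washed with PBS and sonicated in 20 mM Tris pH 7.4, 1 mM EDTA, 1 mM DTT. Lysates assayed at once for NAT1 activity by HPLC with p-aminobenzoic acid substrate. Mean ± SEM, n = 3.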

Data set [5] relates to HeLa. In words: Increase in NATa promoter activity in human HeLa cells at 0.5 uM after 24 hrs by qPCR method. It is filed as ADME, cell-based.
The subject of data set [6] is HeLa. In words: Increase in NATb promoter activity in human HeLa cells at 0.5 uM after 24 hrs by qPCR method. Format: ADME, cell-based. In outline: as §1
Data set [7] deals with HeLa. Nature of the data set: Induction of NATb Sp1 site in human HeLa cells at 0.5 uM after 24 hrs by luciferase reporter gene assay. It is filed as cell-based. A general note: A reporter such as luciferase makes a cellular process visible.
Data set [8] concerns NATb promoter of NAT1. In words: Induction of NATb 3657 bp fragment upstream of exon 4 in human HeLa cells at 0.5 uM after 24 hrs by luciferase reporter gene assay. It is filed as cell-based. Particulars: read-out: FC. The essentials: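 HeLa seeded at 1.5 × 10⁵ cells/well and left overnight, then transfected (Lipofectamine 2000) with 1 µg of a deletion series of NATb promoter–firefly luciferase constructs (length = bp upstream of exon 4). After 4 hr, 0.5 µM TSA or DMSO for 24 hr; passive lysis buffer; luciferase read-out. Mean ± SEM, n = 3; t-test.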

Data set [9] deals with HeLa. Nature of the data set: Induction of Sp1 recruitment to NATb promoter in human HeLa cells at 0.5 uM after 6 hrs by ChIP assay.
The subject of data set [10] is NATb promoter of NAT1. In words: Induction of Sp1 recruitment to NATb promoter in human HeLa cells at 0.5 uM after 24 hrs by luciferase reporter gene assay. Format: cell-based. Particulars: read-out: FC.
Data set [11] has as its system HeLa. Nature of the data set: Effect on NAT1 mRNA stability in human HeLa cells assessed as slope of mRNA decay curve at 0.5 uM after 24 hrs in presence of transcription inhibitor actinomycin D by qPCR method (reference value: -0.78 +/- 0.09/hr).
Data set [12] has as its target T1, NAT1 (arylamine N-acetyltransferase 1). In words: Increase in NAT1 enzyme activity in 100% confluent human HeLa cells at 0.5 uM using p-aminobenzoic acid substrate after 24 hrs by HPLC method relative to untreated control. It is filed as ADME, cell-based. Particulars: probe p-aminobenzoic acid, read-out: FC. In outline: (§2)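 HeLa seeded at 2 × 10⁵, 4 × 10⁵ or 6 × 10⁵ cells/well in 6-well plates (40, 80, 100% confluence at treatment). Treated with 0.5 μM TSA or vehicle for 24 hr. Sonicated lysates in 20 mM Tris pH 7.4, 1 mM EDTA, 1 mM DTT. NAT1 activity measured by HPLC with p-aminobenzoic acid substrate. Mean ± SEM, n = 3; Student's t-test versus vehicle.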

For data set [13] the target is unchanged. Nature of the data set: Increase in NAT1 enzyme activity in 40% confluent human HeLa cells at 0.5 uM using p-aminobenzoic acid substrate after 24 hrs by HPLC method relative to untreated control. Format: ADME, cell-based. Particulars: probe p-aminobenzoic acid, read-out: FC. In outline:
as §2

For data set [14], the system named is NATb promoter of NAT1. In words: Induction of Sp1 (GC>TA) mutant recruitment to NATb promoter in human HeLa cells at 0.5 uM after 24 hrs by luciferase reporter gene assay. It is filed as cell-based. Particulars: read-out: FC.

With `CC(/C=C/C(=O)NO)=C\[C@@H](C)C(=O)c1ccc(N(C)C)cc1` [TRICHOSTATIN], the fold induction at 24 h, 0.5 µM in data set [1] is 25; in data set [4] it was 3.2; in data set [8] it was 18; in data set [10] it was 45; in data set [12] it was less than 1.5; in data set [13], 4.1. Also, the fold induction at 24 h, 0.5 µM in data set [14] was less than 5. In addition, the Activity entry in [2] is recorded as “Toxic”; in data set [3], “Toxic”; in [5], “Non-toxic”; in data set [6] it was “Toxic”; in [7], “Toxic”; in [9] it was “Toxic”. Also, the Activity in data set [11] is -0.46 h⁻¹.

The values above are taken from ChEMBL document CHEMBL3526114, “Histone deacetylase inhibitors increase human arylamine N-acetyltransferase-1 expression in human tumor cells” (Drug Metab Dispos, 2011).
